# Assay results of several laboratories.
# Each line is one published result; the experiments were not run side by side.
# Target: Serine/threonine-protein kinase PLK2 (PLK2, Homo sapiens, UniProt Q9NYY3)
Structure (SMILES),effect on,method,concentration,remaining binding [%]
O=C(c1ccc(Nc2ncc(Cl)c(-c3cc4ccccc4s3)n2)cc1)N1CCC(N2CCCC2)CC1,binding,competition with immobilised ligand,1 µM,68
C[C@@H]1CN(c2cc(-c3n[nH]c4ccc(OC5(C)CC5)cc34)ncn2)C[C@H](C)O1,cell-free assay,competition with immobilised ligand,0.1 µM,76
F[C@@H]1CCN(c2nccc(-c3cnn4ncccc34)n2)C1,binding,,1 µM,100
COc1cnc(Nc2cccc(S(N)(=O)=O)c2)nc1N1CCN(c2ccccc2)CC1,binding,competition with immobilised ligand,1 µM,94
C[C@@H]1CCN(c2nccc(-c3cnn4ncccc34)n2)C1,binding,,1 µM,88
Cc1cnc(Nc2ccc(C(=O)N3CCC(N4CCCC4)CC3)cc2)nc1-c1cc2ccccc2s1,binding,competition with immobilised ligand,1 µM,52
Cc1cnn2ncc(-c3ccnc(N(C)C)n3)c2c1,binding,,1 µM,94
Cc1c(NC(=O)c2cc(C(N)=O)nc3cc(F)ccc23)c(C(F)(F)F)nn1Cc1ccc(C(C)(C)C)cc1,cell-free assay,competition with immobilised ligand,1 µM,100
COc1ccnn2ncc(-c3ccnc(N(C)C)n3)c12,binding,,1 µM,93
c1cncc(-c2cccc(Nc3nccc(NC4CCCCC4)n3)c2)c1,binding,competition with immobilised ligand,10 µM,100
CCS(=O)(=O)c1cc2cc(C[C@@](O)(CC(C)(C)c3ccc(F)cc3C(N)=O)C(F)(F)F)[nH]c2cn1,cell-free assay,competition with immobilised ligand,1 µM,100
O=C(NCCCN1CCOCC1)c1ccc(Nc2ncc(Cl)c(-c3ccc(Cl)s3)n2)cc1,binding,competition with immobilised ligand,1 µM,5.9
FC(F)(F)Oc1cccc(-c2cnc3ccc(-c4ccncc4)nn23)c1,cell-free assay,competition with immobilised ligand,5 µM,77
C[C@@H]1CN(c2cc(-c3nn(C)c4ccc(OC5(C)CC5)cc34)ncn2)C[C@H](C)O1,cell-free assay,competition with immobilised ligand,1 µM,68
N[C@H]1CCN(c2nccc(-c3cnn4ncccc34)n2)C1,binding,,1 µM,71
CN(C)CC#Cc1ccc(OCCCc2sc(N3CCc4cccc(C(=O)Nc5nc6ccccc6s5)c4C3)nc2C(=O)O)c(F)c1,cell-free assay,competition with immobilised ligand,1 µM,94
O=C(NCC1CCOCC1)c1n[nH]cc1NC(=O)c1c(F)cccc1F,binding,competition with immobilised ligand,1 µM,96
N#Cc1ccc(Nc2ccc3[nH]c(=O)[nH]c3c2)c(Cl)c1,cell-free assay,competition with immobilised ligand,1 µM,86
CN(CCCC(F)(F)F)c1nccc(-c2cnn3ncccc23)n1,binding,,1 µM,99
CCN1CCN(Cc2ccc(C(=O)Nc3ccc(C)c(Oc4ccc5c(c4)CC(=O)N5)c3)cc2C(F)(F)F)CC1,binding,competition with immobilised ligand,1 µM,66
